Assay results pooled from the literature.
Lines come from different studies, so protocols differ.
Cell line: MCF7
Read-out: cell growth or viability

SMILES	assay	conditions	quantity	value
CC(=NNC(N)=S)c1ccc(Nc2nnc(-c3ccc(Cl)cc3)c3ccccc23)cc1	MTT	0.625 µM, 24 h	viability	4.56%
C[C@@H]1CC[C@@H]([C@@](C)(O)Cn2cnc3ccccc32)[C@H](OCc2ccccc2)C1	MTT	30 µM, 72 h	inhibition	94.8%
O=C(C=Cc1ccccc1)Nc1ccc(Oc2nnc(-c3ccc(Cl)cc3)c3ccccc23)cc1	MTT	10 µM	cell death	91.9%
Cc1ccc(-c2cc(-c3ccc(N(C)C)cc3)c3c(=O)[nH]c(=O)[nH]c3n2)cc1	MTT	48 h	IC50	10.1 µM
CCOC(=O)c1nn(-c2cccc(Cl)c2)/c(=N/N=C(\C)c2ccc(NC(=O)c3ccc(Cl)cc3)cc2)s1	MTT	5 µM	viability	3.67%
C[C@@H]1CC[C@@H]([C@](C)(O)CNCc2cccc(F)c2)[C@H](OCc2ccccc2)C1	MTT	10 µM, 72 h	inhibition	72.7%
COc1cc2ncnc(Nc3ccc4c(c3)/C(=C/c3ccccc3)C(=O)N4)c2cc1OC	MTT		IC50	18.6 µM
C[C@@H]1CC[C@@H]([C@](C)(O)CNCc2cccc3ccccc23)[C@H](OCc2ccccc2)C1	MTT	10 µM, 72 h	inhibition	61.5%
CC(=NNC(=O)c1cccnc1)c1ccc(Nc2nnc(-c3ccc(Cl)cc3)c3ccccc23)cc1	MTT	0.312 µM, 24 h	viability	100%
COc1ccc(COC[C@@](O)(CNCc2ccccc2)[C@@H]2CC[C@@H](C)C[C@H]2OCc2ccc(OC)cc2)cc1	MTT	30 µM, 72 h	inhibition	102%
CC(=O)c1nn(-c2ccccc2Cl)/c(=N/N=C(\C)c2ccc(NC(=O)c3ccccc3)cc2)s1	MTT	10 µM	viability	5.78%
COc1ccc(COC[C@@](O)(CNCc2ccc(F)cc2)[C@@H]2CC[C@@H](C)C[C@H]2OCc2ccc(OC)cc2)cc1	MTT	10 µM, 72 h	inhibition	94.5%
CN(C)C(=O)c1cc2cnc(Nc3ccc(N4CCNCC4)cn3)nc2n1C1CCCC1		5 days	EC50	0.101 µM
O=C(Nc1ccc(Oc2nnc(-c3ccc(Cl)cc3)c3ccccc23)cc1)c1cccc([N+](=O)[O-])c1	MTT	0.625 µM, 24 h	viability	9.78%
C=C(C)[C@@H]1CC[C@@H](C)C[C@H]1OCc1ccccc1	MTT	30 µM, 72 h	inhibition	31.6%
CC(=O)c1nn(-c2ccc(C)cc2)/c(=N/N=C(\C)c2ccc(NC(=O)c3ccccc3)cc2)s1	MTT	2.5 µM	viability	6.47%
O=C(CCn1c(=O)ccc2ccccc21)N1CCOCC1	MTT	100 µM, 48 h	inhibition	90.5%
CC(=O)Nc1ccc(Oc2nnc(-c3ccc(Cl)cc3)c3ccccc23)cc1	MTT	5 µM, 24 h	viability	3.72%
CC(=O)Nc1ccc(/C(C)=N/N=c2\sc(C(C)=O)nn2-c2ccc(C)cc2)cc1	MTT	1.25 µM	viability	49.5%
CC(=NNC(=O)c1ccccc1Br)c1ccc(Nc2nnc(-c3ccc(Cl)cc3)c3ccccc23)cc1	MTT	0.625 µM	cell death	24.1%
CCOC(=O)c1nn(-c2cccc(Cl)c2)/c(=N/N=C(\C)c2ccc(NC(=O)c3ccccc3)cc2)s1	MTT	5 µM	viability	2.46%
